# PubChem BioAssay AID1753 (Vanderbilt High Throughput Screening Facility, 2009)
# Records with an inconclusive call do not appear. Active and inactive are the calls of the source.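 Rule for the calls: active = a converged dose-response curve, firm or less certain, in at least 2 of 3 replicates; inactive = the rest, inconclusive results apart.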
# System: native HEK293 thallium flux, FluoZin2 fluorescence, ouabain
# Experiment: parental HEK Tl+ uptake potency, primary conditions – HEK cells, counterscreen, counter-screen for KCC2 modulator project, dose response (AID 1753)
# Outline: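 Assay system: native untransfected HEK cells, thallium flux counterscreen with ouabain. Buffer or medium: HBSS, 20 mM HEPES, 0.2 mM ouabain. Also added: thallium stimulus. Compound dosing: 11-point threefold dilution series, top dose 30 µM. Timing: 10–20 s post-thallium window. Detection: kinetic FluoZin2 fluorescence (dye loaded at 0.5 µM), 1 Hz reads. Repeats: three replicates, fitted individually.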
row,Compound,EC50
1,O=C(NC(=S)Nc1cccc2cccnc12)c1cccs1,114 nM (inactive)
2,COc1ccc(-c2nnc(-c3ccc(OCC(C)C)cc3)o2)cc1,777 nM (inactive)
3,Cn1nnnc1SCCNCc1ccncc1,21 nM (inactive)
4,NC(=S)N=Nc1c(O)n(Cc2ccc(F)cc2)c2ccccc12,2250 nM
5,CCOc1cccc(C(=O)NC(=S)Nc2cccc(C)c2)c1,7280 nM
6,Cc1nn(-c2ccccc2)c2sc(C(=O)N(Cc3ccco3)C(C)C(=O)NC(C)(C)C)cc12 (stereo not drawn),10400 nM (inactive)
7,COC(=O)c1sccc1NC(=S)OC,1800 nM
8,CCCC(=O)OCC[N+](C)(C)C,8.1 nM (inactive)
9,CC(C)c1ccc(OCC(=O)NNC(=O)c2cnccn2)cc1,12200 nM (inactive)
10,Cc1ccc(-c2n[nH]c(=S)n2/N=C/C=C\c2ccccc2[N+](=O)[O-])cc1,1470 nM
11,O=C(NC(=S)Nc1ccc2c(c1)OCO2)c1ccc(Cl)cc1,75.7 nM (inactive)
12,COc1ccc(N2C(=S)N=C(Nc3cccc(C)c3)C23CCCCC3)cc1,1920 nM
13,CC(=O)c1cccc(NC(=S)NC(=O)c2ccc(C)cc2)c1,888 nM
14,CCOc1[nH]n(-c2ccccc2)c(=O)c1C=Nc1ccc(F)cc1F,1430 nM
15,COc1ccc(Cn2c(=S)[nH]c3ccccc32)cc1,436 nM
16,Cc1onc(-c2ccccc2Cl)c1C(=O)NC(=S)Nc1ccc(C(C)C)cc1,178 nM
17,NC(=S)N=Nc1c(O)n(Cc2ccccc2)c2ccccc12,124 nM (inactive)
18,COC(=O)[C@@H](NC(=O)O[C@@H]1C(=O)c2ccc(OC)cc2O[C@H]1c1cccc(C(F)(F)F)c1)C(C)C,1680 nM
